Calls of active or inactive are those of the source. The rule behind the calls is not given here.
How the values were obtained:
Rattus norvegicus [1] = test: Inhibition of sEH-P in Sprague-Dawley rat assessed as effect on ratio of sn1-18:2 LPA to corresponding monoacylglycerol species in plasma at 30 mg/kg, po after 8 hrs by LC-MS/MS analysis; type: functional, organism-based
Summary of the method: (§1)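 Male Sprague-Dawley rats given a single oral dose of 30 mg/kg or vehicle (n = 3 per group). Plasma collected 8 h later. Epoxy fatty acid/diol ratios and LPA/corresponding MAG ratios quantified by LC−MS/MS.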

Rattus norvegicus [2] = test: Inhibition of sEH-H in Sprague-Dawley rat assessed as effect on ratio of 12,13-EpOME to 12,13-DiHOME in plasma at 30 mg/kg, po after 8 hrs by LC-MS/MS analysis; type: functional, organism-based; summary of the method: as §1
[3] = Inhibition of hexa-His-tagged human soluble epoxide hydrolase N-terminal phosphatase domain expressed in Escherichia coli BL21(DE3) pre-incubated for 30 mins before FDP substrate addition by fluorescence based assay
Homo sapiens [4] = organism: Homo sapiens; test: Inhibition of soluble epoxide hydrolase N-terminal phosphatase domain in human PBMC assessed as reduction in MAG/LPA ratio at 30 uM incubated for 24 hrs by LC-MS/MS analysis
[5] = target: T1, Bifunctional epoxide hydrolase 2 (Mus musculus, UniProt P34914); test: Inhibition of phosphatase activity of full length mouse soluble epoxide hydrolase pre-incubated for 30 mins before FDP substrate addition by fluorescence based assay
T1 sequence (P34914 whole entry): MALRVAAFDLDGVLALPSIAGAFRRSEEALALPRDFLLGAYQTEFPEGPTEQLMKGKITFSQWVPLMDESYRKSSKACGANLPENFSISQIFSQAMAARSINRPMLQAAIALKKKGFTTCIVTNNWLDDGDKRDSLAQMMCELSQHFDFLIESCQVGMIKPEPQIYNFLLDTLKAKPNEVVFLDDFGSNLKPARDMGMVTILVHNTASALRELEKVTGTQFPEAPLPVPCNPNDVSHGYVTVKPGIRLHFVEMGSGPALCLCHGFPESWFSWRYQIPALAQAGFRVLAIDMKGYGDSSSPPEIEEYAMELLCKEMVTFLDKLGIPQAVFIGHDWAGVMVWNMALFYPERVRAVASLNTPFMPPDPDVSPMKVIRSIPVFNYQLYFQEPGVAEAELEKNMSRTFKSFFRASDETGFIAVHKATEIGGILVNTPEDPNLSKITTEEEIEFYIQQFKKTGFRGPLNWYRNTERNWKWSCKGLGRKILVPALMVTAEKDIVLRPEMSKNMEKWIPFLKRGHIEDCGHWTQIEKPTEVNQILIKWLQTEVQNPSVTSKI

[6] = Half life in Sprague-Dawley rat at 30 mg/kg, po monitored over 8 hrs by LC-MS analysis; type: ADME, organism-based; conditions: in vivo
Summary of the method: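 Male Sprague-Dawley rats (n = 3) given a single oral dose of 30 mg/kg. Plasma compound concentration followed over 8 h. Cmax and half-life derived from the plasma concentration–time profile.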

[7] = Competitive inhibition of hexa-His-tagged human soluble epoxide hydrolase N-terminal phosphatase domain expressed in Escherichia coli BL21(DE3) pre-incubated for 30 mins before DiFMUP substrate addition by fluorescence based assay
Homo sapiens [8] = organism: Homo sapiens; test: Induction of stabilization of hexa-His-tagged human soluble epoxide hydrolase N-terminal phosphatase domain expressed in Escherichia coli BL21(DE3) at 50 uM by differential scanning fluorimetry
[9] = target: T2, Peroxisome proliferator-activated receptor gamma (Homo sapiens) (UniProt P37231); test: Activation of Gal4-fused human PPARgamma LBD transfected in HEK293T cells at 10 uM after 12 to 14 hrs by luciferase reporter gene assay; type: cell-based
T2 sequence (whole entry): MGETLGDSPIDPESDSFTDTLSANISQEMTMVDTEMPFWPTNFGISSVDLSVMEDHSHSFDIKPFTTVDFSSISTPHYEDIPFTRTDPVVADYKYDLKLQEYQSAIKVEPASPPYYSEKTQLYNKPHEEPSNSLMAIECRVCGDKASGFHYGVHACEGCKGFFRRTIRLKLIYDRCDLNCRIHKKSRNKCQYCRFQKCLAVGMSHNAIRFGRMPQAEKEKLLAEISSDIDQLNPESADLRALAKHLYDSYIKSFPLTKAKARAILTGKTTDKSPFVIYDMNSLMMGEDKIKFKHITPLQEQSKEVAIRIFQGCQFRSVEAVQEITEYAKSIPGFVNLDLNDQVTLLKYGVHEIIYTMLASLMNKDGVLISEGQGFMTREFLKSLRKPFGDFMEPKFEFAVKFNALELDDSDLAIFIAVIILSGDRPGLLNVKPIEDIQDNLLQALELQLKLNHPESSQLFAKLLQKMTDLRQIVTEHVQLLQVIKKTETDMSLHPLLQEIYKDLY
Summary of the method: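 Gal4–human nuclear receptor LBD fusion (pFA-CMV-hNR-LBD) co-transfected with pFR-Luc and pRL-SV40 (Lipofectamine LTX) into HEK293T cells seeded the day before. 5 h post-transfection, compound added in Opti-MEM with 0.1% DMSO and incubated 12−14 h. Dual-Glo firefly/Renilla luciferase read. Activation expressed relative to reference agonist at 1 μM. Triplicates, ≥3 independent experiments.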

Rattus norvegicus [10] = test: Inhibition of sEH-P in Sprague-Dawley rat assessed as effect on ratio of sn1-18:1 LPA to corresponding monoacylglycerol species in plasma at 30 mg/kg, po after 8 hrs by LC-MS/MS analysis; type: functional, organism-based; summary of the method: as §1
[11] = target: T3, Bifunctional epoxide hydrolase 2 (Rattus norvegicus, UniProt P80299); test: Inhibition of phosphatase activity of full length rat soluble epoxide hydrolase pre-incubated for 30 mins before FDP substrate addition by fluorescence based assay
T3 sequence (P80299 whole entry): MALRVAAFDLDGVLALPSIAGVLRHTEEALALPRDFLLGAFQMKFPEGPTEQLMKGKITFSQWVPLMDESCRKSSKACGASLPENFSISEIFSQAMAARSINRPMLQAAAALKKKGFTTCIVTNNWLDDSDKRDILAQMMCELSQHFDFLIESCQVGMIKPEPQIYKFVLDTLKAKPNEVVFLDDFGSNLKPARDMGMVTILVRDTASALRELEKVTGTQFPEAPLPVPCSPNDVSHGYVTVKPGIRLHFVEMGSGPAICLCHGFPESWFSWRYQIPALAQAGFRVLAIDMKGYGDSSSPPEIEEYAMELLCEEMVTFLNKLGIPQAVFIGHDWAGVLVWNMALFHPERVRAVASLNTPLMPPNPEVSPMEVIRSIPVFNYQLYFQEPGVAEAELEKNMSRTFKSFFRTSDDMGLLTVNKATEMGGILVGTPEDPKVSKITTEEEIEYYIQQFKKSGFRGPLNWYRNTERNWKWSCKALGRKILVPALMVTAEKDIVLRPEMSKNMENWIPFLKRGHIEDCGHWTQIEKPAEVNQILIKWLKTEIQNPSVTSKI

Structure (SMILES) | inhibition (Rattus norvegicus [1]) | inhibition (Rattus norvegicus [2]) | IC50 [3] | inhibition (Homo sapiens [4]) | IC50 [5] | t1/2 [6] | Ki [7] | Activity (Homo sapiens [8]) | Activity [9] | inhibition (Rattus norvegicus [10]) | IC50 [11]
O=C(O)CCCc1nc(-c2ccc(Cl)c(Cl)c2)c(-c2ccccc2)o1 | Active | inactive | 0.058 µM | Active | > 30 µM | 7 h | 0.05 µM | Active | 29% | Active | 
O=C(O)CCc1nc(-c2ccccc2)c(-c2ccccc2)o1 [OXAPROZIN] |  |  | 5 µM |  | 35.5 µM |  |  |  | inactive |  | 62.5 µM

From ChEMBL document CHEMBL4414562, “Discovery of the First in Vivo Active Inhibitors of the Soluble Epoxide Hydrolase Phosphatase Domain” (J Med Chem, 2019)
